{"data": "Experimental data collected from several papers", "target": "RAF proto-oncogene serine/threonine-protein kinase (RAF1, Homo sapiens, UniProt P04049)", "note": "Each line is one published result; the experiments were not run side by side."}
{"Compound": "C[C@@H]1CN(c2ccc3ncc(-c4ccc5[nH]nc(C6CC6)c5c4)n3n2)C[C@H](C)O1", "observed": "binding", "method": "competition with immobilised ligand", "tested at": "50 nM", "remaining binding [%]": 100}
{"Compound": "Cn1nc(C(=O)NCc2ccc(C(=O)O)cc2)cc1-c1ccc2[nH]ccc2c1", "observed": "cell-free assay", "method": "competition with immobilised ligand", "tested at": "0.1 µM", "remaining binding [%]": 70}
{"Compound": "N[C@H]1CCN(c2nccc(-c3cnn4ncccc34)n2)C1", "observed": "binding", "tested at": "1 µM", "remaining binding [%]": 100}
{"Compound": "O=C(NCC1CCOCC1)c1n[nH]cc1NC(=O)c1c(F)cccc1F", "observed": "binding", "method": "competition with immobilised ligand", "tested at": "1 µM", "remaining binding [%]": 58}
{"Compound": "C[C@@H]1CCN(c2nccc(-c3cnn4ncccc34)n2)C1", "observed": "binding", "tested at": "1 µM", "remaining binding [%]": 100}
{"Compound": "C=CC(=O)N1CCC(C(=O)NCC(=O)N2CCN(c3nc(-c4cnc(N)nc4C(F)F)nc(N4CCOCC4)n3)CC2)CC1", "observed": "binding", "method": "competition with immobilised ligand", "tested at": "1 µM", "remaining binding [%]": 93}
{"Compound": "CCN1CCN(Cc2ccc(C(=O)Nc3ccc(C)c(Oc4ccc5c(c4)CC(=O)N5)c3)cc2C(F)(F)F)CC1", "observed": "binding", "method": "competition with immobilised ligand", "tested at": "1 µM", "remaining binding [%]": 95}
{"Compound": "CN(C)c1nccc(-c2cnc3ncccn23)n1", "observed": "binding", "tested at": "1 µM", "remaining binding [%]": 67}
{"Compound": "COc1cnc(Nc2cccc(S(N)(=O)=O)c2)nc1N1CCN(c2ccccc2)CC1", "observed": "binding", "method": "competition with immobilised ligand", "tested at": "1 µM", "remaining binding [%]": 100}
{"Compound": "O=C(NC[C@@H]1[C@H]2CN(C(=O)OCc3cc(C(F)(F)F)cc(C(F)(F)F)c3)C[C@@H]12)c1ccc2[nH]nnc2c1", "observed": "cell-free assay", "method": "competition with immobilised ligand", "tested at": "1 µM", "remaining binding [%]": 100}
{"Compound": "O=C(NCCCN1CCOCC1)c1ccc(Nc2nccc(-c3cc4ccccc4s3)n2)cc1", "observed": "binding", "method": "competition with immobilised ligand", "tested at": "1 µM", "remaining binding [%]": 65}
{"Compound": "CN(C)c1ncc(F)c(-c2cnn3ncccc23)n1", "observed": "binding", "tested at": "1 µM", "remaining binding [%]": 96}
{"Compound": "CNC(=O)[C@@H]1CC[C@@H](n2c(-c3ccc4cnccc4c3)nc3ccc(C(=O)NCc4cccc(C(N)=O)c4)cc32)C1", "observed": "binding", "method": "competition with immobilised ligand", "tested at": "1 µM", "remaining binding [%]": 82}
{"Compound": "CC(C)(O)c1cncc(-c2nc3ccc(F)cc3n2C2CC2)c1", "observed": "cell-free assay", "method": "competition with immobilised ligand", "tested at": "1 µM", "remaining binding [%]": 83}
{"Compound": "Nc1ncc2c(n1)-c1c([nH]c3ccc(C#CC4CC4)cc13)CCCC2", "observed": "binding", "method": "competition with immobilised ligand", "tested at": "1 µM", "remaining binding [%]": 79}
{"Compound": "O=C(c1ccc(Nc2ncc(Cl)c(-c3ccc(Cl)s3)n2)cc1)N1CCC(N2CCCC2)CC1", "observed": "binding", "method": "competition with immobilised ligand", "tested at": "1 µM", "remaining binding [%]": 45}
{"Compound": "COc1cc(-c2cn(C3CCc4c(F)cccc4N(CC(F)(F)F)C3=O)nn2)ccc1-n1cnc(C)c1 (stereo not drawn)", "observed": "cell-free assay", "method": "competition with immobilised ligand", "tested at": "1 µM", "remaining binding [%]": 100}
{"Compound": "CN(CCCC(F)(F)F)c1nccc(-c2cnn3ncccc23)n1", "observed": "binding", "tested at": "1 µM", "remaining binding [%]": 83}
{"Compound": "Cc1c(C(=O)O)cc(-c2ccc(C3CCNCC3)cc2)c2ccc(-c3ccc(C(F)(F)F)cc3)cc12", "observed": "binding", "method": "competition with immobilised ligand", "tested at": "1 µM", "remaining binding [%]": 80}
{"Compound": "Cc1cnc(Nc2ccc(C(=O)N3CCC(N4CCCC4)CC3)cc2)nc1-c1cc2ccccc2s1", "observed": "binding", "method": "competition with immobilised ligand", "tested at": "1 µM", "remaining binding [%]": 60}
{"Compound": "CN(c1ccnc(CNc2nc(Nc3ccc4c(c3)CC(=O)N4)ncc2C(F)(F)F)n1)S(C)(=O)=O", "observed": "cell-free assay", "method": "competition with immobilised ligand", "tested at": "1 µM", "remaining binding [%]": 85}
{"Compound": "c1cncc(-c2cccc(Nc3nccc(NC4CCCCC4)n3)c2)c1", "observed": "binding", "method": "competition with immobilised ligand", "tested at": "10 µM", "remaining binding [%]": 94}
{"Compound": "Cn1cc(Cl)c2c(Oc3c(F)cc(Nc4cc(Cl)nc(N)n4)cc3F)ccnc21", "observed": "cell-free assay", "method": "competition with immobilised ligand", "tested at": "0.1 µM", "remaining binding [%]": 91}
{"Compound": "CC1CCCN1c1nccc(-c2cnn3ncccc23)n1 (stereo not drawn)", "observed": "binding", "tested at": "1 µM", "remaining binding [%]": 100}
